# From publication PMC5074845 (ACS chemical biology, 2016)
# Where “and” joins values, the source holds several entries; their conditions need not be identical. Equal values may be shown once. Read-outs that look alike come from different tables or passages of the source.
# What was measured:
# NAPE-PLD [1] = target: T1, NAPE-PLD (Homo sapiens, UniProt Q6IQ20); experiment: Binding kinetics by surface plasmon resonance; conditions: for binding affinity compared with another bile acid: SPR, 25 °C, comparison in words
# T1 sequence (Q6IQ20 48-393 limits assumed): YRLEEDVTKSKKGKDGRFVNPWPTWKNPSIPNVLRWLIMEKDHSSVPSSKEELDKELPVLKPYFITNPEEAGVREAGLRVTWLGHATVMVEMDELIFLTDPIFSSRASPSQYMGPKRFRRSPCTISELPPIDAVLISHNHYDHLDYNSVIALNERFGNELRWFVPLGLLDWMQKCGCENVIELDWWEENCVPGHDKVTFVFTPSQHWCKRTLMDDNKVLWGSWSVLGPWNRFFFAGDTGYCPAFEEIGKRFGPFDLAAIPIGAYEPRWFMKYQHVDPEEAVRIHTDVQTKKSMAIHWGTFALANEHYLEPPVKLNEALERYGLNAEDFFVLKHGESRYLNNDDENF
# NAPE-PLD [2] = target: T1, NAPE-PLD; experiment: Fluorescence-based NAPE-PLD activity assay with substrate PED6; assay type: biochemical
# Outline: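 Recombinant human enzyme, purified by amylose then Ni-affinity and size exclusion. Enzyme at 25 nM in 50 mM Tris-HCl pH 8 was pre-incubated 1 h at room temperature with test bile acids (0–5 mM). PED6 was added to 10 μM final (1% DMSO/ethyl acetate). Fluorescence was read after 30 min at 25 °C in the dark ([…] filters). Monohydroxy bile acid was run with 0.2% w/v DCA.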
# NAPE-PLD [3] = target: T1, NAPE-PLD; experiment: Elastic incoherent neutron scattering; conditions: DCA ~10 times the concentration of the enzyme, 280-307 K, D2O buffer
# Outline: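 Purified enzyme in D2O (five exchanges against 100× volume) at 100 mg/mL, with DCA at 0.00, 0.05, 0.15, 0.50 or 1.00% w/v (DCA:enzyme ratios 0–10). Elastic spectra were collected at […], ~3 h per point, on IN13 (up to 100 ps). <u2> came from the slope of ln elastic intensity versus Q2. Force constant came from the <u2>-versus-T slope under a quasi-harmonic approximation.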
# NAPE-PLD [4] = target: T1, NAPE-PLD; experiment: Enzyme kinetics by UPLC-MS/MS in the presence of DCA; assay type: biochemical; conditions: for Km / maximum velocity (Vmax): DCA 0.2% w/v, 37 °C, 15 min, UPLC-MS/MS
# Outline: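 Recombinant enzyme was incubated with varying N-arachidonoyl-PE or N-palmitoyl-PE in 0.05 M Tris-HCl pH 7.4 with 0.2% w/v DCA, 15 min, 37 °C. Reactions were stopped with cold acetonitrile containing AEA-d4 or PEA-d4 internal standard, centrifuged, and the organic layer taken. Products (AEA, PEA) were quantified by UPLC-MS/MS MRM in positive ESI against weighted (1/x) calibration curves. Runs were in triplicate. Km and Vmax came from Michaelis–Menten fits.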
# NAPE-PLD [5] = conditions: without bile acid; cited from earlier work
compound,measurement,setting,value
"C[C@H](CCC(=O)O)[C@H]1CC[C@H]2[C@@H]3[C@H](O)C[C@@H]4C[C@H](O)CC[C@]4(C)[C@H]3C[C@H](O)[C@]12C [CA, cholic acid]",Kd,NAPE-PLD [1],~403 µM
same,binding affinity compared with another bile acid,NAPE-PLD [1],~tenfold lower binding affinity
"C[C@H](CCC(=O)O)[C@H]1CC[C@H]2[C@@H]3[C@H](O)C[C@@H]4C[C@H](O)CC[C@]4(C)[C@H]3CC[C@]12C [CDCA, chenodeoxycholic acid]",Kd,NAPE-PLD [1],~25 µM
same,EC50,NAPE-PLD [2],~4300 µM
C[C@H](CCC(=O)NCCC[N+](C)(C)CCCS(=O)(=O)[O-])[C@H]1CC[C@H]2[C@@H]3[C@H](O)C[C@@H]4C[C@H](O)CC[C@]4(C)[C@H]3C[C@H](O)[C@]12C [CHAPS],binding affinity compared with another bile acid,NAPE-PLD [1],~tenfold lower
"C[C@H](CCC(=O)O)[C@H]1CC[C@H]2[C@@H]3CC[C@@H]4C[C@H](O)CC[C@]4(C)[C@H]3C[C@H](O)[C@]12C [DCA, deoxycholic acid]",Kd,NAPE-PLD [1],~43 µM
same,"effect on protein flexibility (force constant k, mean square displacement)",NAPE-PLD [3],the system lost flexibility
"CC(=O)O[C@H]1C[C@@]2(C)[C@@H](C[C@@H](O)[C@H]3[C@@]4(C)CC[C@@H](O)[C@@H](C)[C@@H]4CC[C@@]32C)/C1=C(\CCC=C(C)C)C(=O)O [FA, fusidic acid]",Kd,NAPE-PLD [1],~70 µM
C[C@H](CCC(=O)NCC(=O)O)[C@H]1CC[C@H]2[C@@H]3[C@H](O)C[C@@H]4C[C@H](O)CC[C@]4(C)[C@H]3CC[C@]12C [GCDG],EC50,"NAPE-PLD [2]; read-out: EC50 of enzyme activation, enzyme 25 nM, PED6 substrate, 25 °C, 30 min",~3600 µM
"C[C@H](CCC(=O)O)[C@H]1CC[C@H]2[C@@H]3CC[C@@H]4C[C@H](O)CC[C@]4(C)[C@H]3CC[C@]12C [LCA, lithocholic acid]",Kd,NAPE-PLD [1],~20 µM
same,effect on NAPE-PLD enzyme activity,"NAPE-PLD [2]; bile acid alone, PED6 substrate",not able alone to solubilize the substrate and activate the membrane enzyme
"C[C@H](CCC(=O)NCCS(=O)(=O)O)[C@H]1CC[C@H]2[C@@H]3[C@H](O)C[C@@H]4C[C@H](O)CC[C@]4(C)[C@H]3C[C@H](O)[C@]12C [TCA, taurocholic acid]",binding affinity compared with another bile acid,NAPE-PLD [1],~tenfold lower
N-arachidonyl-phosphatidylethanolamine [N-arachidonoyl-PE],Km,NAPE-PLD [4],~9 µM and 9.6 µM
same,maximum velocity (Vmax),NAPE-PLD [4],1131 (± 124.4) nmol/min/mg protein and ~ 1131 nmol/min/mg protein
same,rate of hydrolysis compared with N-palmitoyl-phosphatidylethanolamine,NAPE-PLD [4]; in the presence of deoxycholic acid,~ 7 times
same,Vmax,NAPE-PLD [5],~ 73 nmol/min/mg
N-palmitoyl-phosphatidylethanolamine [N-palmitoyl-PE],Km,NAPE-PLD [4],~9 µM and 9.2 µM
same,maximum velocity (Vmax),NAPE-PLD [4],155.8 (± 38.36) nmol/min/mg protein and ~ 156 nmol/min/mg protein
same,Vmax,NAPE-PLD [5],~ 98 nmol/min/mg
